Measured values reported in PMC3779694 (Hepatology (Baltimore, Md.), 2011).

Legend:
Type in all cases: in vivo, human
adults with NASH [1] = assay: Serum ALT, phase 2 placebo-controlled trial of GS-9450 for 4 weeks; conditions: for ALT, %Change at Week 4 / ALT, Change at Week 2 / ALT, Change at Week 4: mean (SD); for Observed change from baseline to week 4 in ALT, Difference T − R / Percent change from baseline to week 4 in ALT, Difference T − R / Observed change from baseline to week 4 in ALT, Least Squares Means GS-9450 (T) / Percent change from baseline to week 4 in ALT, Least Squares Means GS-9450 (T): ANCOVA model
adults with NASH [2] = assay: Serum AST, phase 2 placebo-controlled trial of GS-9450 for 4 weeks; conditions: for AST, %Change at Week 4 / AST, Change at Week 2 / AST, Change at Week 4: mean (SD)
adults with NASH [3] = assay: Serum caspase-3-cleaved CK-18 fragments; conditions: mean (SD)
[4] = Steady-state plasma pharmacokinetics of GS-9450
Outline: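 Plasma was assayed with a validated bioanalytical method. Steady-state Cmax, Tmax, T1/2 and AUCtau came from weeks 2–4 profiles by noncompartmental analysis. Trough samples were taken at weeks 1–4 and follow-up week 1. Dose proportionality of AUCtau and Cmax was tested by a power model across all fasted doses.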

adults with NASH [5] = assay: Exploratory pharmacokinetic/pharmacodynamic modeling; conditions: mean exposure with 40 mg; inhibitory Emax model
adults with NASH [6] = assay: Adverse events, phase 2 trial
[7] = range across the GS-9450 treatment groups
[8] = 1 mg (n = 26), during treatment

CC(C)[C@@]1(C(=O)N[C@H]2CC(=O)O[C@]2(O)CF)CC(c2nccc3ccccc23)=NO1 [GS-9450]
ALT, %Change at Week 4 (adults with NASH [1]; 1 mg once daily): −8 (41) % | ALT, Change at Week 2 (adults with NASH [1]; 1 mg once daily): −17 (31) U/L | ALT, Change at Week 4 (adults with NASH [1]; 1 mg once daily): −14 (40) U/L | Observed change from baseline to week 4 in ALT, Difference T − R (adults with NASH [1]; 1 mg vs. pooled placebo): −11 U/L | Percent change from baseline to week 4 in ALT, Difference T − R (adults with NASH [1]; 1 mg vs. pooled placebo): −6% | Observed change from baseline to week 4 in ALT, Least Squares Means GS-9450 (T) (adults with NASH [1]; 1 mg): −15 U/L | Percent change from baseline to week 4 in ALT, Least Squares Means GS-9450 (T) (adults with NASH [1]; 1 mg): −8% | ALT, %Change at Week 4 (adults with NASH [1]; 5 mg once daily): −28 (21) % | ALT, Change at Week 2 (adults with NASH [1]; 5 mg once daily): −35 (18) U/L | ALT, Change at Week 4 (adults with NASH [1]; 5 mg once daily): −30 (26) U/L | Observed change from baseline to week 4 in ALT, Difference T − R (adults with NASH [1]; 5 mg vs. pooled placebo): −25 U/L | Percent change from baseline to week 4 in ALT, Difference T − R (adults with NASH [1]; 5 mg vs. pooled placebo): −26% | Observed change from baseline to week 4 in ALT, Least Squares Means GS-9450 (T) (adults with NASH [1]; 5 mg): −29 U/L | Percent change from baseline to week 4 in ALT, Least Squares Means GS-9450 (T) (adults with NASH [1]; 5 mg): −28% | ALT, %Change at Week 4 (adults with NASH [1]; 10 mg once daily): −30 (20) % | ALT, Change at Week 2 (adults with NASH [1]; 10 mg once daily): −37 (23) U/L | ALT, Change at Week 4 (adults with NASH [1]; 10 mg once daily): −30 (26) U/L | Observed change from baseline to week 4 in ALT, Difference T − R (adults with NASH [1]; 10 mg vs. pooled placebo): −28 U/L | Percent change from baseline to week 4 in ALT, Difference T − R (adults with NASH [1]; 10 mg vs. pooled placebo): −28% | Observed change from baseline to week 4 in ALT, Least Squares Means GS-9450 (T) (adults with NASH [1]; 10 mg): −32 U/L | Percent change from baseline to week 4 in ALT, Least Squares Means GS-9450 (T) (adults with NASH [1]; 10 mg): −31% | mean (SD) ALT decrease from baseline to week 4 (adults with NASH [1]; 40 mg): 47 (43) U/L | ALT, %Change at Week 4 (adults with NASH [1]; 40 mg once daily): −43 (19) % | ALT, Change at Week 2 (adults with NASH [1]; 40 mg once daily): −46 (46) U/L | ALT, Change at Week 4 (adults with NASH [1]; 40 mg once daily): −47 (43) U/L | Observed change from baseline to week 4 in ALT, Difference T − R (adults with NASH [1]; 40 mg vs. pooled placebo): −39 U/L | Percent change from baseline to week 4 in ALT, Difference T − R (adults with NASH [1]; 40 mg vs. pooled placebo): −40% | mean ALT change from baseline at follow-up week 2 (adults with NASH [1]; 40 mg, off treatment): 16 IU/L | mean ALT change from baseline at follow-up week 3 (adults with NASH [1]; 40 mg, off treatment): 13 IU/L | mean ALT change from baseline at follow-up week 4 (adults with NASH [1]; 40 mg, off treatment): 12 IU/L | proportion of subjects with normal ALT at week 4 (adults with NASH [1]; 40 mg, 0% at baseline, normal 43 U/L males, 34 U/L females): 35% | mean absolute ALT value at week 4 (adults with NASH [1]; 40 mg, 106 U/L at baseline): 62 U/L | Observed change from baseline to week 4 in ALT, Least Squares Means GS-9450 (T) (adults with NASH [1]; 40 mg): −43 U/L | Percent change from baseline to week 4 in ALT, Least Squares Means GS-9450 (T) (adults with NASH [1]; 40 mg): −42% | nonresponders at week 4 (decrease in ALT of <10% relative to baseline) (adults with NASH [1]; 40 mg, two subjects): 8% | time after stopping study medication until ALT reduction was offset (adults with NASH [1]; off-treatment follow-up): ≤ 1 week | ALT mean (SD) changes from baseline at week 4 (adults with NASH [1]; range across the GS-9450 groups (1-40 mg)): −14 (40) to −47 (43) U/L | AST, %Change at Week 4 (adults with NASH [2]; 1 mg once daily): −2 (41) % | AST, Change at Week 2 (adults with NASH [2]; 1 mg once daily): −4 (36) U/L | AST, Change at Week 4 (adults with NASH [2]; 1 mg once daily): −8 (35) U/L | AST, %Change at Week 4 (adults with NASH [2]; 5 mg once daily): −6 (38) % | AST, Change at Week 2 (adults with NASH [2]; 5 mg once daily): −12 (16) U/L | AST, Change at Week 4 (adults with NASH [2]; 5 mg once daily): −5 (24) U/L | AST, %Change at Week 4 (adults with NASH [2]; 10 mg once daily): −16 (29) % | AST, Change at Week 2 (adults with NASH [2]; 10 mg once daily): −22 (34) U/L | AST, Change at Week 4 (adults with NASH [2]; 10 mg once daily): −12 (36) U/L | mean AST decrease from baseline to week 4 (adults with NASH [2]; 40 mg): 13 U/L | proportion of subjects with normal AST, peak at day 3 (adults with NASH [2]; 40 mg): 77% | AST, %Change at Week 4 (adults with NASH [2]; 40 mg once daily): −20 (26) % | AST, Change at Week 2 (adults with NASH [2]; 40 mg once daily): −16 (20) U/L | AST, Change at Week 4 (adults with NASH [2]; 40 mg once daily): −13 (20) U/L | proportion of subjects with normal AST at week 4 (adults with NASH [2]; 40 mg, 20% at baseline, normal 36 U/L males, 34 U/L females): 48% | mean AST within 1 week of stopping study medication (adults with NASH [2]; all GS-9450 treatment groups): modestly above baseline levels | AST mean (SD) changes by treatment week 4 (adults with NASH [2]; [7]): −5 (24) to −13 (20) U/L | AST mean changes from baseline over the first week of treatment (adults with NASH [2]; [7]): −9 (23) to −27 (29) U/L | CK-18 fragments, %Change at Week 4 (adults with NASH [3]; 1 mg once daily): 23 (81) % | CK-18 fragments, Change at Week 2 (adults with NASH [3]; 1 mg once daily): 164 (384) U/L | CK-18 fragments, Change at Week 4 (adults with NASH [3]; 1 mg once daily): 192 (584) U/L | CK-18 fragments, %Change at Week 4 (adults with NASH [3]; 5 mg once daily): 25 (120) % | CK-18 fragments, Change at Week 2 (adults with NASH [3]; 5 mg once daily): −116 (608) U/L | CK-18 fragments, Change at Week 4 (adults with NASH [3]; 5 mg once daily): 96 (641) U/L | CK-18 fragments, %Change at Week 4 (adults with NASH [3]; 10 mg once daily): −26 (38) % | CK-18 fragments, Change at Week 2 (adults with NASH [3]; 10 mg once daily): −460 (866) U/L | CK-18 fragments, Change at Week 4 (adults with NASH [3]; 10 mg once daily): −393 (723) U/L | mean CK-18 fragment levels had decreased to, by week 4 (adults with NASH [3]; 10 mg): 393 (723) U/L | CK-18 fragments, %Change at Week 4 (adults with NASH [3]; 40 mg once daily): −19 (32) % | CK-18 fragments, Change at Week 2 (adults with NASH [3]; 40 mg once daily): −140 (490) U/L | CK-18 fragments, Change at Week 4 (adults with NASH [3]; 40 mg once daily): −125 (212) U/L | mean CK-18 fragment levels had decreased to, by week 4 (adults with NASH [3]; 40 mg): 125 (212) U/L | time by which steady state had been reached ([4]; daily dosing, all dose groups): 2–4 weeks | median Tmax ([4]; fasting conditions, steady state, plasma): 2 to 3 h | Cmax dose proportionality ([4]; from 1 to 40 mg): dose-proportional | response as percent of the maximal effect achievable with GS-9450 (week 4 difference in ALT or CK-18 fragments) (adults with NASH [5]): at least 82% | frequency of treatment-emergent AEs during the 4-week on-treatment period (adults with NASH [6]; 1 mg): 77% | Abdominal pain (adults with NASH [6]; [8]): 1 (4) n (%) | Abdominal pain upper (adults with NASH [6]; [8]): 1 (4) n (%) | Arthralgia (adults with NASH [6]; [8]): 1 (4) n (%) | Asthenia (adults with NASH [6]; [8]): 1 (4) n (%) | Back pain (adults with NASH [6]; [8]): 1 (4) n (%) | Constipation (adults with NASH [6]; [8]): 2 (8) n (%) | Diarrhea (adults with NASH [6]; [8]): 2 (8) n (%)
